Assay results as given in ChEMBL document CHEMBL3414513, “Synthesis and biological evaluation of betulonic acid derivatives as antitumor agents” (Eur J Med Chem, 2015).
Activity calls are given as the source filed them. No cut-off for these calls is given here.

Experiments:
MGC-803 [1] = experiment: Cytotoxicity against human MGC803 cells after 72 hrs by MTT assay; assay type: functional, cell-based; settings: for IC50: MGC-803, 72 h
How it was run: (§1)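 Cancer lines grown in RPMI 1640 with 10% heat-inactivated FBS, 37 °C, 5% CO2. Cells trypsinized at 80-90% confluence, seeded at 2×10^3/well overnight, then given compounds (DMSO stocks diluted in medium) at various concentrations for 72 h at 37 °C. Controls: 0.1% DMSO negative, adriamycin positive. MTT (5 mg/ml) added for 4 h, formazan dissolved in SDS 12 h, A595 read. IC50 from dose-response curves.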

[2] = (§2) Cytotoxicity against human PC3 cells after 72 hrs by MTT assay; assay type: functional, cell-based; settings: PC-3, 72 h
How it was run: as §1, with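 “Cells” for “Cancer lines grown in RPMI 1640 with 10% heat-inactivated FBS, 37 °C, 5% CO2. Cells”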

PC-3 [3] = experiment: as §2; assay type: functional, cell-based
How it was run: as §1, with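 “Cells” for “Cancer lines grown in RPMI 1640 with 10% heat-inactivated FBS, 37 °C, 5% CO2. Cells”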

Bcap37 [4] = experiment: Cytotoxicity against human Bcap37 cells after 72 hrs by MTT assay; assay type: functional, cell-based; settings: for IC50: Bcap37, 72 h; how it was run: as §1
A-375 [5] = experiment: Cytotoxicity against human A375 cells after 72 hrs by MTT assay; assay type: functional, cell-based; settings: for IC50: A-375, 72 h; how it was run: as §1
MCF7 [6] = experiment: Cytotoxicity against human MCF7 cells after 72 hrs by MTT assay; assay type: functional, cell-based; settings: for IC50: MCF7, 72 h; how it was run: as §1
MGC-803 [7] = experiment: Selectivity index, ratio of IC50 for mouse NIH/3T3 cells to IC50 for human MGC803 cells; assay type: functional
How it was run: (§3)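 Index is the IC50 in normal NIH3T3 cells divided by the IC50 in each cancer line. […] HCPT and adriamycin were used as positive controls.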

PC-3 [8] = experiment: Selectivity index, ratio of IC50 for mouse NIH/3T3 cells to IC50 for human PC3 cells; assay type: functional; how it was run: as §3
Bcap37 [9] = experiment: Selectivity index, ratio of IC50 for mouse NIH/3T3 cells to IC50 for human Bcap37 cells; assay type: functional; how it was run: as §3
A-375 [10] = experiment: Selectivity index, ratio of IC50 for mouse NIH/3T3 cells to IC50 for human A375 cells; assay type: functional; how it was run: as §3
MCF7 [11] = experiment: Selectivity index, ratio of IC50 for mouse NIH/3T3 cells to IC50 for human MCF7 cells; assay type: functional; how it was run: as §3
MGC-803 [12] = experiment: Induction of apoptosis in human MGC803 cells assessed as appearance of compact condensed and crescent shaped cells at 10 uM after 48 hrs by Hoechst 33258 staining-based fluorescence microscopic analysis; assay type: functional, cell-based
How it was run: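 MGC-803 cells seeded at 5×10^4 cells/mL in 6-well plates; medium replaced with fresh medium plus 10% FBS and compound (10 µM, 48 h), DMSO negative control. Cells washed, fixed in 4% paraformaldehyde 10 min, stained with Hoechst 33258 for 5 min, washed, then nuclear morphology viewed by fluorescence microscopy (excitation 350 nm, emission 460 nm).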

MGC-803 [13] = experiment: Induction of apoptosis in human MGC803 cells assessed as DNA fragmentation at 10 uM after 48 hrs by TUNEL assay; assay type: functional, cell-based
How it was run: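 MGC-803 cells seeded at 5×10^4 cells/mL in 6-well plates; medium replaced with fresh medium plus 10% FBS and compound (10 µM, 48 h), DMSO negative control. Fixed in 4% paraformaldehyde 40 min, permeabilized 2 min on ice, peroxidase quenched (0.3% H2O2/methanol, 20 min RT), TdT/biotin-dUTP 60 min 37 °C, streptavidin-HRP 30 min, then DAB. Brown precipitate under light microscopy scored apoptotic.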

| Structure (SMILES) | Activity (MGC-803 [1]) | IC50 (MGC-803 [1]) [µM] | IC50 [2] [µM] | Activity (PC-3 [3]) | Activity (Bcap37 [4]) | IC50 (Bcap37 [4]) [µM] | Activity (A-375 [5]) | IC50 (A-375 [5]) [µM] | Activity (MCF7 [6]) | IC50 (MCF7 [6]) [µM] | Ratio IC50 (MGC-803 [7]) | Ratio IC50 (PC-3 [8]) | Ratio IC50 (Bcap37 [9]) | Ratio IC50 (A-375 [10]) | Ratio IC50 (MCF7 [11]) | Activity (MGC-803 [12]) | Activity (MGC-803 [13]) |
| --- | --- | --- | --- | --- | --- | --- | --- | --- | --- | --- | --- | --- | --- | --- | --- | --- | --- |
| C=C(C)[C@@H]1CC[C@]2(C(=O)OCCN3CCN(C(=O)c4ccccc4)CC3)CC[C@]3(C)[C@H](CC[C@@H]4[C@@]5(C)CCC(=O)C(C)(C)[C@@H]5CC[C@]43C)[C@@H]12 | Dose-dependent effect | 5.3 | 4.1 | Dose-dependent effect | Dose-dependent effect | 7.4 | Dose-dependent effect | 6.3 | Dose-dependent effect | 4.7 | 7.62 | 9.85 | 5.46 | 6.41 | 8.6 | – | – |
| C=C(C)[C@@H]1CC[C@]2(C(=O)OCCN3CCN(C(=O)c4ccccc4C)CC3)CC[C@]3(C)[C@H](CC[C@@H]4[C@@]5(C)CCC(=O)C(C)(C)[C@@H]5CC[C@]43C)[C@@H]12 | Dose-dependent effect | 4.5 | 8.7 | Dose-dependent effect | Dose-dependent effect | 6.4 | Dose-dependent effect | 4.5 | Dose-dependent effect | 5.4 | 4.69 | 2.43 | 3.3 | 4.69 | 3.91 | – | – |
| C=C(C)[C@@H]1CC[C@]2(C(=O)OCCCCN(CC)CC)CC[C@]3(C)[C@H](CC[C@@H]4[C@@]5(C)CCC(=O)C(C)(C)[C@@H]5CC[C@]43C)[C@@H]12 | Dose-dependent effect | 3.8 | 4.4 | Dose-dependent effect | Dose-dependent effect | 5.2 | Dose-dependent effect | 9.2 | Dose-dependent effect | 7.9 | 6.15 | 5.32 | 4.5 | 2.54 | 2.96 | – | – |
| C=C(C)[C@@H]1CC[C@]2(C(=O)OCCN3CCN(C(=O)c4ccc(F)c(F)c4)CC3)CC[C@]3(C)[C@H](CC[C@@H]4[C@@]5(C)CCC(=O)C(C)(C)[C@@H]5CC[C@]43C)[C@@H]12 | Dose-dependent effect | 4.4 | 4.6 | Dose-dependent effect | Dose-dependent effect | 3.9 | Dose-dependent effect | 7.2 | Dose-dependent effect | 3.7 | 4.2 | 4.02 | 4.74 | 2.57 | 5 | – | – |
| C=C(C)[C@@H]1CC[C@]2(C(=O)OCCCCN3CCCC3)CC[C@]3(C)[C@H](CC[C@@H]4[C@@]5(C)CCC(=O)C(C)(C)[C@@H]5CC[C@]43C)[C@@H]12 | Dose-dependent effect | 4 | 6.7 | Dose-dependent effect | Dose-dependent effect | 4.7 | Dose-dependent effect | 8.5 | Dose-dependent effect | 5.4 | 7.18 | 4.28 | 6.11 | 3.38 | 5.31 | – | – |
| CC[C@@]1(O)C(=O)OCc2c1cc1n(c2=O)Cc2cc3cc(O)ccc3nc2-1 [HYDROXYCAMPTOTHECIN] | Dose-dependent effect | 29.1 | 34.5 | Dose-dependent effect | Dose-dependent effect | 28.1 | Dose-dependent effect | 27.8 | – | 48.2 | – | – | – | – | – | Active | Active |
| C=C(C)[C@@H]1CC[C@]2(C(=O)OCCN3CCCCC3)CC[C@]3(C)[C@H](CC[C@@H]4[C@@]5(C)CCC(=O)C(C)(C)[C@@H]5CC[C@]43C)[C@@H]12 | Dose-dependent effect | 12.5 | 18.8 | Dose-dependent effect | Dose-dependent effect | 16.9 | Dose-dependent effect | 17.1 | Dose-dependent effect | 16 | – | – | – | – | – | – | – |
| C=C(C)[C@@H]1CC[C@]2(C(=O)OCCCN3CCCC3)CC[C@]3(C)[C@H](CC[C@@H]4[C@@]5(C)CCC(=O)C(C)(C)[C@@H]5CC[C@]43C)[C@@H]12 | Dose-dependent effect | 7.4 | 7.6 | Dose-dependent effect | Dose-dependent effect | 9.2 | Dose-dependent effect | 8.3 | Dose-dependent effect | 8.4 | – | – | – | – | – | – | – |
| C=C(C)[C@@H]1CC[C@]2(C(=O)OCCN3CCCC3)CC[C@]3(C)[C@H](CC[C@@H]4[C@@]5(C)CCC(=O)C(C)(C)[C@@H]5CC[C@]43C)[C@@H]12 | Dose-dependent effect | 10.8 | 12.3 | Dose-dependent effect | Dose-dependent effect | 10.2 | Dose-dependent effect | 9.7 | Dose-dependent effect | 9.4 | – | – | – | – | – | – | – |
